This data set is described as follows: Toxicity liver stage against HepG2, at 10uM. The class given is cell-based. Also on record: test concentration 10 uM, cell line HepG2-A16-CD81EGFP. To be noted: human, HepG2-A16-CD81EGFP cells; read-out: INHIBITION
Summed up: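 Uninfected HepG2-A16-CD81EGFP cells, 3 × 10^3 per well, 1536-well, plated on prespotted compound at 10 μM final, parasite-free screening media added to match infected plates; puromycin 10 μM positive, DMSO 0.5% negative; run in parallel with 48 h PbLuc assay at 37 °C, 5% CO2; viability by CellTiter-Glo luminescence, normalized to controls.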

As for `CC(C)c1nc2n(n1)CC(NCc1ncc(C(C)(C)C)o1)CC2` (stereo unspecified), the cytotoxicity at 10 µM is -17.8%. With `COc1cccc(C(=O)NS(=O)(=O)c2cccc(C#N)c2)c1` the figure was -6.12%. In the case of `CC1CCC(NC(=O)CNC2(c3ccc(Br)cc3)CCOCC2)CC1` (stereo unspecified), the cytotoxicity at 10 µM turned out to be 3.46%.

Consider `CC(NC(=O)NC1CCN(Cc2ccccc2)CC1)c1nncn1C` (stereo unspecified), for which the cytotoxicity at 10 µM is -12.5%.

As for `Cc1ccc(N2CCC3(CN(Cc4cccs4)CCC3(F)F)C2)nn1` (stereo unspecified), the cytotoxicity at 10 µM amounted to 8.39%. `CCN(CC(=O)NCCc1nc(C)no1)Cc1ccc(Cl)cc1`: the cytotoxicity at 10 µM was 2.27%.

In the case of `CC(=O)N1CCC2(CCCN(S(=O)(=O)c3ccc(F)cc3)C2)C1` (stereo unspecified), the cytotoxicity at 10 µM is 2.26%.

Turning to `CC(C)(C)c1n[nH]c(C2CN(CCc3cccs3)CCO2)n1` (stereo unspecified), the cytotoxicity at 10 µM was -7.36%. With `CC(C)(C)NS(=O)(=O)c1ccc(NC(=O)C2CC2)cc1`, the cytotoxicity at 10 µM is -6.73%. With `COc1ccc(-c2nc(CC(=O)N(C)CCC#N)cs2)cc1OC` the figure was 0.19%; with `CC(C)(NC(=O)c1coc(COc2cccc(F)c2)n1)C(N)=O`, -136%; with `CC(C)c1csc(C(=O)N2CCCC(Cn3cc(CO)nn3)C2)n1` (stereo unspecified), 6.29%. For `O=C(C1CCC1)N1C[C@H]2CC[C@@H](C1)N(S(=O)(=O)c1cccnc1)C2`, the cytotoxicity at 10 µM was -3.65%. Regarding `Cc1noc(C)c1CCC(=O)N(C)C(C)c1cccs1` (stereo unspecified), the cytotoxicity at 10 µM was found to be 7.93%.

As for `CN1C[C@H]2CC[C@@H](CC1=O)N2C(=O)c1ccc(-c2ccccc2)[nH]c1=O`, the cytotoxicity at 10 µM was 5.91%. Take `COCCCC(=O)N(CCC(=O)O)Cc1ccc(F)c(F)c1`: the cytotoxicity at 10 µM came to 4.91%. With `COc1ccccc1-c1ncc(CN2C[C@H](O)[C@@H](N3CCCC3)C2)s1` the figure was -6.34%; with `CC(C)c1nc2c(n1C)CCN(Cc1cccc(C(N)=O)c1)C2`, -7.39%; with `CC(C)CC(NC(=O)c1ccn(C)c(=O)c1)c1cccs1` (stereo unspecified), 1.67%.

In the case of `NC(=O)C(CNC(=O)COCC(F)(F)F)Cc1ccc(F)cc1` (stereo unspecified), the cytotoxicity at 10 µM was -5.36%.

Turning to `O=C(NCCNc1ncccn1)N1CC=C(c2ccccc2)CC1`, the cytotoxicity at 10 µM was determined as 12.6%. On to `O=C(c1ccc(-n2ccnn2)cc1)N(CC1CC1)c1cccnc1`, for which the cytotoxicity at 10 µM is 22.5%.

Regarding `COCCN1CCCC12CCN(Cc1cncn1C)CC2`, the cytotoxicity at 10 µM is 8.52%. Under `COC1CCN(C(=O)C2CCCC2)CC(=O)N(C)c2ccccc21` (stereo unspecified) stands -8.88%; under `O=C(NCCn1cccn1)c1nnc2ccccc2n1`, -2.41%; under `O=C1CC(C(=O)N2CCc3sccc3C2)CN1Cc1cccnc1` (stereo unspecified), -1.18%. Consider `CN1CC(=O)N(c2ccsc2)CC12CCN(S(=O)(=O)c1ccccc1)C2` (stereo unspecified), for which the cytotoxicity at 10 µM amounted to 1.5%. Under `COc1ccccc1NC(=O)CC(C)NCCc1sc(C)nc1C` (stereo unspecified) stands 4.82%; under `CC(C)(C)c1nnc2n1C(C(=O)N1CCN(c3ncccn3)CC1)CC2` (stereo unspecified), -7.46%. With `Cc1cc(N2CCC(O)(CN(C)C)C2)c2cc3c(cc2n1)OCO3` (stereo unspecified) the figure was 45.4%. Take `COc1cccc(C(=O)C2CCCN(c3nccc(N)n3)C2)c1` (stereo unspecified): the cytotoxicity at 10 µM is -1.82%. Under `CCc1cnc2c(c1NCc1cccc(OC)c1)c(=O)n(C)c(=O)n2C` stands 24.8%; under `CCOc1cc(CNc2cc(-c3nc(C)no3)ccn2)ccc1OC`, 1.74%.

Regarding `Cn1ccc2c(C(=O)NCCCN3CCCC3)cccc21`, the cytotoxicity at 10 µM was -18.3%. Regarding `Cc1cc(CN2CCN(C(=O)NC(C)c3cccs3)CC2)on1` (stereo unspecified), the cytotoxicity at 10 µM is -7.72%. As to `Cc1nc(C)n(C2CCCN(C(=O)CCn3cncn3)C2)n1` (stereo unspecified), the cytotoxicity at 10 µM is -4.24%. Under `CCc1ccc(C2CCCN2C(=O)NCC(=O)NCC(C)C)o1` (stereo unspecified) stands 17.7%; under `CCNC(=O)N1CC(c2nc(Cc3ccccc3)no2)C1`, -2.98%; under `COc1ccc(OCC(=O)NS(=O)(=O)c2cc(C)ccc2C)cc1`, 7.19%. With `COC(=O)CC(NC(=O)c1cccc(N2CCCC2=O)c1)c1cccs1` (stereo unspecified) the figure was -51.4%.

`Cn1ccnc1CN1CCN(CCOc2ccccc2F)CC1`: the cytotoxicity at 10 µM is -10.9%. With `Cc1cc(NCC(=O)N(C)Cc2cccs2)c(C(N)=O)cc1F` the figure was 0.83%; with `Cc1cc(NC(=O)CN2CCn3c(nnc3C(C)C)C2)on1`, 5.05%. Under `COCCC(=O)N1C[C@H]2CN(Cc3cccnc3)C(=O)[C@H]2C1` stands -0.95%; under `Cc1cncc(C2CCN(C(=O)CCc3ccnn3C)CC2)n1`, -28.8%; under `Cc1csc(C2CCCCN2C(=O)CCCn2cncn2)n1` (stereo unspecified), -8.23%.

With `Cc1cnn(CCNCc2nnc(-c3ccccc3)o2)c1`, the cytotoxicity at 10 µM was -10.4%. Under `COc1ccc(CN2C[C@@H]3OCC(=O)N(CC(N)=O)[C@@H]3C2)cc1` stands -4.54%.

Take `O=C1CCCN1Cc1nnn2c1CN(c1ncccn1)CCC2`: the cytotoxicity at 10 µM was -0.0499%.

Take `Cc1cnc(N2CCC3(CCN(CC4CC4)C3=O)CC2)nc1`: the cytotoxicity at 10 µM amounted to 6.17%. As to `Cn1cc(C2(C)CN(Cc3ccc(Cl)c(F)c3)CCO2)cn1` (stereo unspecified), the cytotoxicity at 10 µM turned out to be 4.98%. `CN1[C@H](CN2CCCC2)C[C@@H]2CN(C(=O)c3cnccn3)CC[C@@H]21`: the cytotoxicity at 10 µM worked out at 10.6%. For the molecule `N#Cc1ccc(S(=O)(=O)NC(=O)c2ccc3c(c2)COC3)cc1`, the cytotoxicity at 10 µM was determined as 1.39%. Regarding `CC(C)N(C)Cc1cncc2c1CCN(C1CCOCC1)C2`, the cytotoxicity at 10 µM was determined as 5.88%. Under `Fc1cccc(CN2C[C@@H]3CN(c4ncccn4)C[C@@H]3C2)c1` stands 6.81%. With `Cc1ccccc1CC1(CO)CCCN(c2ncccc2C#N)C1` (stereo unspecified), the cytotoxicity at 10 µM was -1.16%. Under `CC(OCC1CC1)C(=O)NCc1cccc(CN2CCCC2=O)c1` (stereo unspecified) stands 3.05%. With `COCCOc1ccc(CNc2nc3ccccc3nc2N)cn1` the figure was 33.9%; with `CN(C)c1cc2c(nn1)CCN(C(=O)c1ccc(-n3cccn3)nc1)C2`, -1.86%. Take `CC(=O)NCCCOc1c(C)cccc1Cl`: the cytotoxicity at 10 µM was 0.238%.

Turning to `Cn1ccc(C(=O)NCc2cccc(Cn3ccnc3)c2)cc1=O`, the cytotoxicity at 10 µM is 8.42%. With `O=C(c1ccco1)N1CCO[C@@H]2CN(CC3CC3)CC[C@@H]2C1` the figure was -67.9%; with `O=C1COC2(CCN(c3ncccn3)CC2)CN1c1ccsc1`, -0.31%; with `Cc1ccc2[nH]c(C3CCN(CC(N)=O)CC3)nc2c1`, 3.23%. Under `CCNC(c1cccnc1)c1ccc(F)c(C)c1` (stereo unspecified) stands -1.77%.

For the molecule `O=C(c1ccco1)N1CCC(n2nc(-c3ccco3)ccc2=O)CC1`, the cytotoxicity at 10 µM is -20.5%.

Consider `Cn1cc(C(=O)NCc2cncc3c2CCN(c2ccccn2)C3)cn1`, for which the cytotoxicity at 10 µM is -99.6%. On to `COCCOc1cccc(CNCc2c(C)nn(C)c2N(C)C)c1`, for which the cytotoxicity at 10 µM was -7.19%. With `Cc1nn(C)c2cn(C(C)C(=O)NCc3cccc(F)c3)nc12` (stereo unspecified) the figure was 6.61%. `Cc1ccc(CN2CCC3(CCCN(C(=O)N(C)C)C3)C2)cc1` (stereo unspecified): the cytotoxicity at 10 µM was found to be 6.28%. With `Cc1ccc(OC2CCN(C(=O)C(C)Cn3cccn3)CC2)cc1` (stereo unspecified) the figure was -2.09%.

These data come from ChEMBL document CHEMBL4513216, “Probing the Open Global Health Chemical Diversity Library for Multistage-Active Starting Points for Next-Generation Antimalarials” (ACS Infect Dis, 2020).
